Compound activity from PubChem BioAssay.
An excerpt weighted towards active compounds, which were near 1.9% of everything screened.
LEDGF integ inh: blocks HIV-1 LEDGF/p75-dependent DNA integration. TR-FRET IN-LEDGF/p75 DNA integration, Eu/Cy5. inhibition, % at 3.7 µM. hit rate 0.64% among 370,000;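 active = inhibition above the screen-wide mean plus 3 SD, cut at about 13% in these data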;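 also: signal is the Cy5 over europium emission ratio at 671 and 618 nm; 0% = plate median of compound wells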
MBD2 inh: blocks human MBD2 binding to methylated DNA | AID 686964 | hit rate 0.31% among 370,000 | Q9UBB5 | TR-FRET, MBD2 binding to methylated oligonucleotide | inhibition, % at 4.4 µM; in the data active = inhibition above about 13%
TDP2 inh: blocks human TDP2 phosphodiesterase activity; AID 720702; inhibition, % at 12.8 µM; hit rate 0.34% among 370,000; O95551; recombinant TDP2, T5PNP hydrolysis, p-nitrophenol absorbance 415 nm;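 active = inhibition above the mean of all tested compounds plus 3 SD, set per campaign, cut at about 25% in these data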;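 also: 0% = DMSO with enzyme and 100% = buffer with substrate but no TDP2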
Target sequence (O95551 whole entry, looked up): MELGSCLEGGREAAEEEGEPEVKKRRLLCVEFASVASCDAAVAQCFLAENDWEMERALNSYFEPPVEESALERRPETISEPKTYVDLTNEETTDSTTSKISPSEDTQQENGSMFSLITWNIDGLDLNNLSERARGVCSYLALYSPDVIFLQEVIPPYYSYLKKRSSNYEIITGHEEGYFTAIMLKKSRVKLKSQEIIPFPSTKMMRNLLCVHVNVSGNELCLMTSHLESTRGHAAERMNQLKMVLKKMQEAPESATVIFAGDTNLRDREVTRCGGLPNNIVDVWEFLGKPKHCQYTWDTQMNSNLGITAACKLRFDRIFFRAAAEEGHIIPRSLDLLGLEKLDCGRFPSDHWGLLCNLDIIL
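Read-out basis: percent inhibition. System: recombinant human TDP2. Buffer or medium: Mg2+-containing Tris-HCl buffer, pH 7.5. Repeats: single replicate. Timing: reaction 2 h, 37 °C. Benchmarks: high control without enzyme, low control DMSO plus TDP2. Probe or stimulus: 5 mM T5PNP. Doses: 12.8 µM only. Measured by: epi absorbance of p-nitrophenol freed from T5PNP by hydrolysis.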
UHRF1 MBD2 ctr: human UHRF1 methylated DNA binding inhibitors | Q96T88 | UHRF1 binding to methylated oligo, TR-FRET | inhibition, % at 4.4 µM | hit rate 0.75% among 370,000 | AID 687016; in the data active = inhibition above about 21%;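 also: UHRF1 SRA domain binding a hemimethylated CpG hairpin DNA probe; 0% = median of test compound wells and 100% = reference inhibitor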
NSD2 inh: blocks human histone methyltransferase NSD2; O96028; NSD2 peptide methylation, AlphaScreen, 120 min; inhibition, % at 12.5 µM; hit rate 0.54% among 310,000; AID 743445; in the data active = inhibition above about 50%
CASP6 VEID inh: blocks human caspase-6 cleavage activity. P55212. purified caspase-6, Z-VEID-R110 cleavage fluorescence. inhibition, % at 12.5 µM. hit rate 0.53% among 350,000. AID 686996;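 active = mean inhibition across replicates at least about 35%, with every replicate also reaching that limit, limit read from the data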;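 also: 0% = median of neutral control wells and 100% = no fluorescence left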
Target sequence (P55212 24-179 limits assumed): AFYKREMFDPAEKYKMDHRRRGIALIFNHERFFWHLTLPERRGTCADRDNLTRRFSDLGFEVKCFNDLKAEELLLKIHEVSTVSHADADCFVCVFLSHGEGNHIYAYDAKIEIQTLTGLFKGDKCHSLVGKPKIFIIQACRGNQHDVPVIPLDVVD
Target sequence (P55212 194-293 limits assumed): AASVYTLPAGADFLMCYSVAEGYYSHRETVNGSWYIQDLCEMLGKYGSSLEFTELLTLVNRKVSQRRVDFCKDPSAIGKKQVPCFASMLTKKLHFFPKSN
TDP2 confirm: human TDP2 inhibition, confirmation; shares compounds with TDP2 inh; recombinant human TDP2, absorbance read-out; hit rate 22% among 1,100; inhibition, % at 12.8 µM; in the data active = inhibition above about 25%;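 also: 0% = vehicle with enzyme and 100% = no enzyme buffer only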
IN multimer act: HIV-1 integrase multimerization activation, counter-screen; shares compounds with LEDGF integ inh; TR-FRET HIV-1 integrase multimerization, biochemical; activation, % at 7.7 µM; hit rate 17% among 2,000; AID 1053131; in the data active = activation above about 8.9%
TR-FRET interf: TR-FRET optical interference, LEDGF/p75 integration counter-screen. inhibition, % at 7.7 µM. shares compounds with LEDGF integ inh. 2,000 tested, under 10 active. TR-FRET optical interference counterscreen, HIV-1 IN multimerization. AID 1053135;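 active = inhibition above the mean over all tested compounds plus 3 SD, which no compound reached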;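 also: 0% = integrase with antibodies and DMSO and 100% = antibodies without integrase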
IN-LEDGF confirm: LEDGF/p75-dependent HIV-1 integration inhibition, confirmation. shares compounds with LEDGF integ inh. inhibition, % at 3.7 µM. hit rate 36% among 2,000. TR-FRET LEDGF/p75-dependent HIV-1 integration, biochemical. AID 1053136; in the data active = inhibition above about 14%
An asterisk follows results filed as active.

For O=C(COC(=O)c1ccc([N+](=O)[O-])o1)NCc1ccccc1 the results were LEDGF integ inh 1, MBD2 inh -7, TDP2 inh 0, UHRF1 MBD2 ctr -1, NSD2 inh 7 and CASP6 VEID inh 25.
`CCOc1cc(/C=C2/C(=O)N(c3ccccc3)N=C2C)ccc1OC(=O)c1ccco1` gave LEDGF integ inh 25*, MBD2 inh 10, TDP2 inh 77*, UHRF1 MBD2 ctr 18, NSD2 inh 8, TDP2 confirm 29*, IN multimer act 1, TR-FRET interf -5 and IN-LEDGF confirm 7.
Cc1ccc(NCc2nc3ccccc3n2C)cc1 was read as LEDGF integ inh 2, MBD2 inh -3, TDP2 inh 0, UHRF1 MBD2 ctr -4 and NSD2 inh 1.
Screening Cc1cc(-c2ccccc2)nc2oc3c(c12)NC(=O)CN(c1ccccc1)C3=O returned LEDGF integ inh -6, MBD2 inh 2, TDP2 inh 5, UHRF1 MBD2 ctr -2, NSD2 inh -2 and CASP6 VEID inh 6.
For Cc1nnc(N/N=C/c2cc([N+](=O)[O-])c(N3CCC(C)CC3)cc2N2CCC(C)CC2)n1N the results were LEDGF integ inh 52*, MBD2 inh -6, TDP2 inh 53*, UHRF1 MBD2 ctr 3, NSD2 inh -4, TDP2 confirm -14, IN multimer act 2, TR-FRET interf -5 and IN-LEDGF confirm -2.
Cc1nnc(N/N=C/c2ccc(-c3ccc(Br)cc3)o2)n1N was read as LEDGF integ inh 49*, MBD2 inh -6, TDP2 inh 57*, UHRF1 MBD2 ctr 2, CASP6 VEID inh 0, TDP2 confirm 1, IN multimer act 0, TR-FRET interf 1 and IN-LEDGF confirm -5.
For CN1C(=O)c2cc(NC(=O)C3CCCCC3)ccc2OC[C@H]2O[C@@H](CC(=O)NCC3CCCCC3)CC[C@@H]21 the results were CASP6 VEID inh 2.
`Cc1ccc(S(=O)(=O)Nc2ccc(O)c3ccccc23)c(C)c1` gave LEDGF integ inh 14*, MBD2 inh -9, TDP2 inh 29*, UHRF1 MBD2 ctr -5, NSD2 inh 3, CASP6 VEID inh 6, TDP2 confirm 10, IN multimer act 4, TR-FRET interf -14 and IN-LEDGF confirm 2.
`COc1ccc(C(=O)N2CCC(CCC(=O)Nc3cccc(C)c3)CC2)cc1` gave LEDGF integ inh 0, MBD2 inh -1, TDP2 inh 3, UHRF1 MBD2 ctr 1, NSD2 inh 1 and CASP6 VEID inh 3.
`C[C@@H]1CN([C@@H](C)CO)C(=O)c2cccc(NS(=O)(=O)c3cccs3)c2O[C@@H]1CN(C)CC1CCCCC1` gave CASP6 VEID inh 0.
Cc1nnc(N/N=C/c2ccc([N+](=O)[O-])cc2)n1N was read as LEDGF integ inh 79*, MBD2 inh -2, TDP2 inh 55*, UHRF1 MBD2 ctr 19, NSD2 inh -2, CASP6 VEID inh -7, TDP2 confirm 0, IN multimer act 1, TR-FRET interf -4 and IN-LEDGF confirm -3.
Screening N#CCn1c2ccccc2c2nc3ccccc3nc21 returned LEDGF integ inh -2, MBD2 inh -3, TDP2 inh 10, UHRF1 MBD2 ctr -3, NSD2 inh 19 and CASP6 VEID inh 4.
Screening Cn1c(-c2ccc3c(c2)OCO3)cnc1NCc1ccccc1 returned LEDGF integ inh -1, MBD2 inh 2, TDP2 inh 0, UHRF1 MBD2 ctr -1 and NSD2 inh 6.
CN(C)c1ccc(N/C=C/C(=O)C(C)(C)C)cc1 was read as LEDGF integ inh 25*, MBD2 inh -1, TDP2 inh 55*, UHRF1 MBD2 ctr 13, NSD2 inh 14, TDP2 confirm -4, IN multimer act 12*, TR-FRET interf -43 and IN-LEDGF confirm 1.
`CCC(=Nc1ccc(N)cc1)C1=C(O)C(C(=O)OC)C(C)(C)CC1=O` (configuration not stated) gave LEDGF integ inh 32*, MBD2 inh -2, TDP2 inh 55*, UHRF1 MBD2 ctr 21*, NSD2 inh 0, TDP2 confirm 17, IN multimer act 20*, TR-FRET interf -72 and IN-LEDGF confirm 7.
For CC(NC(=O)Nc1ccc(O)cc1)(C(F)(F)F)C(F)(F)F the results were LEDGF integ inh 20*, MBD2 inh -7, TDP2 inh 28*, UHRF1 MBD2 ctr -1, NSD2 inh -4, TDP2 confirm 19, IN multimer act 4, TR-FRET interf -15 and IN-LEDGF confirm -4.
COc1ccc(OC)c(S(=O)(=O)Oc2ccc(N)c3ccccc23)c1 was read as LEDGF integ inh 14*, MBD2 inh -10, TDP2 inh 33*, UHRF1 MBD2 ctr -4, NSD2 inh 2, CASP6 VEID inh 1, TDP2 confirm 0, IN multimer act 4, TR-FRET interf -15 and IN-LEDGF confirm -1.
CC(C)NC(=O)Nc1ccc2c(c1)CC(=O)N([C@@H](C)CO)C[C@@H](C)[C@H](CN(C)CC1CCCCC1)O2 was read as CASP6 VEID inh -3.
Screening CCc1nnc(N/N=C/c2ccc(N3CCC(C)CC3)c([N+](=O)[O-])c2)n1N returned LEDGF integ inh 38*, MBD2 inh -1, TDP2 inh 68*, UHRF1 MBD2 ctr -6, CASP6 VEID inh 11, TDP2 confirm 12, IN multimer act 2, TR-FRET interf -9 and IN-LEDGF confirm 0.
Screening O=C1C(Nc2ccccc2)=C(N2CCCCC2)C(=O)c2ccccc21 returned LEDGF integ inh 22*, MBD2 inh 0, TDP2 inh 59*, UHRF1 MBD2 ctr 8, NSD2 inh 94*, TDP2 confirm 57*, IN multimer act -1, TR-FRET interf 2 and IN-LEDGF confirm 34*.
Screening CC1OC2CC(=O)OC2C2=C1C(=O)c1c(O)cccc1C2=O (configuration not stated) returned LEDGF integ inh 19*, MBD2 inh -2, TDP2 inh 42*, UHRF1 MBD2 ctr 18, CASP6 VEID inh 85*, TDP2 confirm 44*, IN multimer act -1, TR-FRET interf 3 and IN-LEDGF confirm 41*.
